Shown are actives, neighbours in structure and some others; about 3.1% of the full set was active somewhere.
KCNQ1 act: potentiators or activators of human KCNQ1 potassium channel; actives 0.35% (n = 310,000); AID 2648; CHO-K1 KCNQ1, thallium flux FluxOR fluorescence; active compounds read high; B-score at 10 µM; P51787;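 active means fluorescence ratio B-score, a plate-corrected score, at least three library SD, with initial intensity B-score within 5 SD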
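assay system = KCNQ1-transfected CHO-K1 cells | medium = assay buffer with matched DMSO | probe or stimulus = depolarizing K+/Tl+ stimulus, K2SO4 and Tl2SO4 each 12.5 mM in 5x stock | dosing = single dose | incubation = dye 90 min, compound 20 min, room temperature | detection = kinetic FluxOR fluorescence, 10 s baseline plus 110 s post-stimulus | evaluation = ratio B score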
KCNK3 block: human KCNK3 channel inhibition, primary screen | O14649 | AID 602410 | actives 0.84% (n = 340,000) | B-score at 10 µM | CHO-KCNK3 thallium flux, FluxOR fluorescence; active compounds read low;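 active means B-score under library mean minus 4 SD, starting fluorescence ratio at most library mean plus 5 SD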;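 further: more negative B-score means stronger inhibition of thallium flux through KCNK3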
hERG rescue: shields human hERG channel from block by proarrhythmic agents. CHO-hERG, FluxOR thallium flux, dofetilide IC70 present. AID 1511. actives 0.51% (n = 310,000). activation (rescue from dofetilide block), less the hit threshold, % at 10 µM;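 active means activation above the mean of controls blocked by dofetilide plus 5 SD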;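 further: thallium influx through hERG after potassium depolarization seen as dye fluorescence rise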
Target sequence (Q12809 whole entry, looked up): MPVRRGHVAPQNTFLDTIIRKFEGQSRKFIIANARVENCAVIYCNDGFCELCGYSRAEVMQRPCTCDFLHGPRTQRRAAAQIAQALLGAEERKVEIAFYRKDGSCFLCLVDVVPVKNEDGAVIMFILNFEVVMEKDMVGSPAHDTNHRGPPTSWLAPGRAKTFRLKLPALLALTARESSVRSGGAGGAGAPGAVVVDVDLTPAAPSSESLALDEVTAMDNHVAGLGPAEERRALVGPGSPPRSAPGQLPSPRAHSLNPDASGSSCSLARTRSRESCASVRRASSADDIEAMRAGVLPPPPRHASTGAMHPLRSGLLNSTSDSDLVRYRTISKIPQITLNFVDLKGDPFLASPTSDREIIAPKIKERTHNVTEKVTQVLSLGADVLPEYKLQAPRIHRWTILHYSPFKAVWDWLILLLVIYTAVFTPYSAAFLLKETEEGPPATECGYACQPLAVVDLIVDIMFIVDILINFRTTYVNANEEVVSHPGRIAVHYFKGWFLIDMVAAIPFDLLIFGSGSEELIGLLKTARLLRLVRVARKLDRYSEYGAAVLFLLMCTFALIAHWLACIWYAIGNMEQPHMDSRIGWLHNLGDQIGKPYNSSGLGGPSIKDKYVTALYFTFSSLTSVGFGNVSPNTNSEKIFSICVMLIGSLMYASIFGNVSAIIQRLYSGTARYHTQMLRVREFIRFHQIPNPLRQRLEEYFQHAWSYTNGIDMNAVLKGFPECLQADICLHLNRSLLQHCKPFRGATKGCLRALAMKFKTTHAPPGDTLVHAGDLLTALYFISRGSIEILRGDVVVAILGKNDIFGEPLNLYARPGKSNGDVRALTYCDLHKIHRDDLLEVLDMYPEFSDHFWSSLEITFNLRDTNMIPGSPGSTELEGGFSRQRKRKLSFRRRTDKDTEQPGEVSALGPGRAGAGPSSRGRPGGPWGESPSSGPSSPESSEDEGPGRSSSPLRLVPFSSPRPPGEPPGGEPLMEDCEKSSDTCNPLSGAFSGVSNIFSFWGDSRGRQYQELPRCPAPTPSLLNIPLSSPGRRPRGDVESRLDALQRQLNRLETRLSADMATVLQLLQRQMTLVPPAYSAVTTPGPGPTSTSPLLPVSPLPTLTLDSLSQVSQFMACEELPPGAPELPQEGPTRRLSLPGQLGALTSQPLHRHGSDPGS
KCNQ1 inh: inhibitors of human KCNQ1 potassium channel; AID 2642; actives 1.3% (n = 310,000); B-score at 10 µM; CHO-K1 KCNQ1, FluxOR thallium flux fluorescence; active compounds read high;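 active means compounds whose thallium flux B-score, printed positive for inhibition, exceeds three library SD while starting fluorescence stays within three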;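 further: channel opened by potassium depolarization with thallium stimulus after 20 min compound exposure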
KCNK9 inh: blocks the human KCNK9 two-pore domain potassium channel | Q9NPC2 | HEK293 KCNK9, FluxOR thallium flux fluorescence; active compounds read low | B-score at 10 µM | actives 1.2% (n = 310,000) | AID 488922;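 active means ratio B-score over 3 SD below the library mean, with starting fluorescence within 5 SD of its mean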;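 further: negative B-score means less thallium flux so channel inhibition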
KCNQ1 inh valid: human KCNQ1 channel inhibition, validation assay; inhibition, % at 10 µM; AID 588353; actives 93% (n = 1,600); KCNQ1 cell line, FluxOR thallium flux fluorescence; shares compounds with KCNQ1 inh;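 active means primary screen active, with duplicate mean exceeding buffer control mean plus 3 SD of buffer wells, cut at about 28% in these data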
CHO KCNQ1 ctr: activity in parental CHO cells lacking KCNQ1; shares compounds with KCNQ1 inh; parental CHO-K1, FluxOR thallium flux fluorescence ratio; active compounds read low; zero means no signal rise above baseline; fluorescence ratio (Tl flux) at 10 µM; actives 21% (n = 1,600); AID 588366;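 active means mean of duplicate thallium-flux fluorescence ratios in parental host cells more than 5 SD below the buffer control mean, cut at about 0.38 in these data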;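 further: ratio is peak minus minimum fluorescence divided by baseline fluorescence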
KCNQ1 APC inh: blocks human KCNQ1 current in automated patch clamp; calls only at 10 µM; actives 20% (n = 490); shares compounds with KCNQ1 inh; KCNQ1-CHO cells; AID 624120;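 active means KCNQ1 current drop exceeding 3 SD of negative control wells, seen in both duplicate runs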;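 further: steady state current during a 2 s step from -80 to +40 mV; negative values mean current inhibition and positive values mean potentiation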
KCNQ2 inh: rat KCNQ2 inhibition in KCNQ1 inhibitor specificity screen. shares compounds with KCNQ1 inh. KCNQ2 cells, FluxOR thallium flux fluorescence. inhibition, % at 10 µM. actives 71% (n = 1,600). AID 651746;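 active means mean percent inhibition of the KCNQ2 thallium signal more than 5 SD above the buffer-only control wells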;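 further: KCNQ2 expressed in CHO cells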
KCNQ1-KCNE1 inh: human KCNQ1/KCNE1 inhibition in KCNQ1 specificity screen | AID 652147 | shares compounds with KCNQ1 inh | actives 77% (n = 1,600) | inhibition, % at 10 µM | KCNQ1/KCNE1 cells, FluxOR thallium flux fluorescence;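 active means mean percent inhibition of duplicate wells above the buffer-only control mean plus 3 SD of those controls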
Large screens that a line does not name were inactive (follow-up assays come after a bar, where shown).

COc1ccc(C)cc1NC(=O)CNC(C)C(=O)Nc1cc(Cl)ccc1Cl (stereo unspecified)	none
Cc1cccc(CC(C)NC(=O)c2cc(COc3ccc(C)c(C)c3)on2)n1 (stereo unspecified)	none
COc1ccc(CCNc2ncnc3sc(C)cc23)cc1OC	KCNQ1 inh 11 | KCNQ1 inh valid 133.0 | CHO KCNQ1 ctr inactive | KCNQ1 APC inh inactive | KCNQ2 inh 80.0% | KCNQ1-KCNE1 inh 82.5%
C=CCON1C(=O)C(=O)N(OCC=C)[C@H]2CCCC[C@H]21	none
FC(F)(F)c1cccc(-c2nc3nc(Cl)c(Cl)nc3[nH]2)c1	KCNQ1 inh 8 | KCNQ1 inh valid 52 | CHO KCNQ1 ctr inactive | KCNQ2 inh inactive | KCNQ1-KCNE1 inh inactive
Cc1cc(NC(=S)Nc2cccnc2)ccc1Br	KCNQ1 inh 10 | KCNQ1 inh valid 67 | CHO KCNQ1 ctr inactive | KCNQ2 inh inactive | KCNQ1-KCNE1 inh inactive
CCCc1cc(C(=O)Nc2ccc(C(=O)c3ccc(C)cc3)cc2)n(C)n1	KCNQ1 inh 11 | KCNQ1 inh valid 170 | CHO KCNQ1 ctr 0.36 | KCNQ2 inh 140% | KCNQ1-KCNE1 inh active
CC(=O)N1N=C(c2ccncc2)OC12CCCCC2	none
CN(c1ccccc1)S(=O)(=O)c1ccc(NC(=O)c2ccc(F)cc2)cc1	KCNQ1 inh 7 | KCNQ1 inh valid 90 | CHO KCNQ1 ctr inactive | KCNQ1 APC inh inactive | KCNQ2 inh 117% | KCNQ1-KCNE1 inh 131%
Cc1ccc(C(=O)N2CCCC(C(=O)c3ccc(Cl)cc3C)C2)cn1 (stereo unspecified)	none
CCOc1cccc(-c2c(C(=O)N/N=C/c3ccc(C)s3)nnn2-c2nonc2N)c1	none
Cc1ccc(/C=c2\sc3n(c2=O)CN(c2ccc(Br)cc2)CN=3)o1	none
COc1cccc(CC(=O)N(CCC2=CCCCC2)c2c(N)n(Cc3ccccc3)c(=O)[nH]c2=O)c1	none
Oc1ccc(-c2n[nH]c(C(F)(F)F)c2-c2ccccc2)c(O)c1	KCNQ1 inh 8 | KCNQ1 inh valid 156 | CHO KCNQ1 ctr 0.37 | KCNQ2 inh inactive | KCNQ1-KCNE1 inh 182%
O=C(Nc1ccc(C(F)(F)F)cc1)C1(c2ccccc2)CC1	none
O=c1[nH]c(-c2ccccc2)cs1	none
Cc1ccc(S(=O)(=O)N2CCCc3cc(NC(=O)c4c(F)cccc4F)ccc32)cc1	KCNQ1 inh 7 | KCNQ1 inh valid 66.5 | CHO KCNQ1 ctr inactive | KCNQ2 inh 85.3% | KCNQ1-KCNE1 inh 100.5%
c1ccc(Cn2nnnc2C(c2cccnc2)N2CCN(C3CCCCC3)CC2)cc1 (stereo unspecified)	KCNQ1 inh 8 | KCNQ1 inh valid 39.0 | CHO KCNQ1 ctr inactive | KCNQ2 inh 64.0% | KCNQ1-KCNE1 inh 37.5%
Cc1ccc(S(=O)(=O)Nc2ccc(SC(F)F)cc2)c(C)c1	KCNQ1 inh 6 | KCNQ1 inh valid 25.5 | CHO KCNQ1 ctr inactive | KCNQ2 inh inactive | KCNQ1-KCNE1 inh 135.5%
S=C(Nc1ccc(Cl)c(Cl)c1)NC1CCCCC1	KCNQ1 inh 6 | KCNQ1 inh valid 69 | CHO KCNQ1 ctr inactive | KCNQ2 inh inactive | KCNQ1-KCNE1 inh inactive
CCOc1ccc(NC(=O)Nc2ccc3nsnc3c2)cc1	KCNQ1 inh 12 | KCNQ1 inh valid 27 | CHO KCNQ1 ctr inactive | KCNQ2 inh inactive | KCNQ1-KCNE1 inh inactive
COc1ccccc1NC(=O)Nc1nc(CC(=O)Nc2ccc(OC)c(OC)c2)cs1	none
O=C1c2ccccc2[C@@H]2C[C@H]3O[C@H]3CCN12	none (no result: KCNQ1 act, hERG rescue, KCNQ1 inh, KCNK9 inh)
CCN(CC(=O)Nc1ccc(NC(C)=O)cc1)C(=O)c1ccc2c(c1)OCO2	none (no result: KCNQ1 act, hERG rescue, KCNQ1 inh, KCNK9 inh)
CN(CC(=O)Nc1cccc(F)c1)C(=O)c1cn(-c2ccccc2)nc1-c1cccs1	KCNQ1 inh 8 | KCNQ1 inh valid 79 | CHO KCNQ1 ctr inactive | KCNQ2 inh 83% | KCNQ1-KCNE1 inh 108%
COc1ccc(/C(O)=C2/C(=O)C(=O)N(CCCN3CCOCC3)C2c2ccc(C(C)C)cc2)cc1 (stereo unspecified)	none
CCOC(=O)C(C)On1c(-c2cccc(Cl)c2)nc2ccc([N+](=O)[O-])cc21 (stereo unspecified)	KCNQ1 inh 15 | KCNQ1 inh valid 154 | CHO KCNQ1 ctr 0.34 | KCNQ2 inh 131% | KCNQ1-KCNE1 inh active
COc1cc(/C=C/c2nnc3c4ccccc4ncn23)cc(OC)c1OC	KCNQ1 inh 6 | KCNQ1 inh valid 44 | CHO KCNQ1 ctr inactive | KCNQ2 inh 60% | KCNQ1-KCNE1 inh 34%
Cc1nc2c(-c3ccccc3)c(C)nn2c(N)c1-c1ccccc1	KCNQ1 inh 7 | KCNQ1 inh valid active | CHO KCNQ1 ctr inactive | KCNQ1 APC inh inactive | KCNQ2 inh inactive | KCNQ1-KCNE1 inh inactive
O=C(CSc1n[nH]c(-c2cccs2)n1)N1CCOCC1	none (no result: KCNQ1 act, hERG rescue, KCNQ1 inh, KCNK9 inh)
Cc1ccc(C(CCN(Cc2ccccc2)C(=O)c2ccco2)c2ccco2)cc1 (stereo unspecified)	none
Cc1ccc(C(=O)COC(=O)c2cc(Cl)nc3ccccc23)cc1C	none
O=C(CN1CCOCC1)Nc1nc(-c2ccc(Cl)cc2)cs1	KCNQ1 inh 6 | KCNQ1 inh valid 55.5 | CHO KCNQ1 ctr inactive | KCNQ2 inh inactive | KCNQ1-KCNE1 inh 60.5%
N#Cc1nc(Cc2ccccc2)oc1N1CCC(C(N)=O)CC1	none
Cc1nnc2ccc(Oc3ccc(-c4ccccc4)cc3)nn12	KCNQ1 inh 9 | KCNQ1 inh valid 67 | CHO KCNQ1 ctr inactive | KCNQ2 inh inactive | KCNQ1-KCNE1 inh inactive
COc1ccc(CNC(=O)C(NC(C)=O)C(=O)Nc2ccc(C(C)C)cc2)cc1 (stereo unspecified)	none
COc1ccc(Nc2oc(COc3ccc(OC)cc3)nc2C#N)cc1	none
O=C(NC(=S)Nc1ccccc1N1CCN(C(=O)c2ccccc2)CC1)c1ccccc1F	KCNQ1 inh 10 | KCNQ1 inh valid 84 | CHO KCNQ1 ctr inactive | KCNQ2 inh 110% | KCNQ1-KCNE1 inh 112%
